Compound activity: PubChem BioAssay, Broad Institute
Statin myotox sup = suppressors of simvastatin-induced myotoxicity in C2C12 myotubes; ATP luminescence, 48 h; scaled: DMSO 0, geranylgeraniol control 100; rescue of ATP level, % at 7.49 µM; hit rate 0.78% among 330,000; AID 602340;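 active = mean ATP rescue above about 67%, or every replicate alone reaching that limit, limit read from the data, passing the limit was not always enough; inconclusive = no clear call, values can overlap the other calls; inactive = mean under the limit and some replicate under it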;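 also: myotubes were challenged with 10 µM simvastatin during compound exposure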
ERp5 inh = blocks human ERp5 reductase activity on insulin; Q15084; ERp5 insulin aggregation, absorbance 650 nm, 90 min; inhibition, % at 9.99 µM; hit rate 0.05% among 350,000; AID 651711;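 active = mean replicate inhibition above about 25%, with every replicate also reaching it, limit read from the data, passing the limit was not always enough; inconclusive = only one of those two criteria met; inactive = neither criterion met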
Target sequence (Q15084 whole entry, looked up): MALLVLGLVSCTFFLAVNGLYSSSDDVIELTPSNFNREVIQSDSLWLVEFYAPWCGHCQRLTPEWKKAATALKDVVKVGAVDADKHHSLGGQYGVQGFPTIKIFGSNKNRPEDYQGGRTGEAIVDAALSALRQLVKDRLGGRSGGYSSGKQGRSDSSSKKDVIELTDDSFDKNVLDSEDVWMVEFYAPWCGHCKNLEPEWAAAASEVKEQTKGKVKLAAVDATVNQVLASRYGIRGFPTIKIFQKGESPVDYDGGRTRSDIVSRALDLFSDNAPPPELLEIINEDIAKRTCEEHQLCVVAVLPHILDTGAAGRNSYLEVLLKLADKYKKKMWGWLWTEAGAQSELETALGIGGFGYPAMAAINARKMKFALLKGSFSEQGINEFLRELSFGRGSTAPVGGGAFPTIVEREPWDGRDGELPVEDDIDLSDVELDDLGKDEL
PDI inh = PDI (human) enzyme inhibition. P07237. PDI insulin aggregation turbidity, A650, 90 min. inhibition, % at 10 µM. hit rate 0.052% among 350,000;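 active = mean inhibition across replicates of 30% or more, whatever share of single replicates reach that level; inconclusive = mean inhibition below 30% while every single replicate reaches 30%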
DENV2 CPE = inhibitors of DENV2 cytopathic effect; DENV2-infected cells, cytopathic effect rescue, plate reader; CPE inhibition, % at 9.99 µM; hit rate 1.7% among 350,000; in the data active = CPE inhibition above about 20%, passing the limit was not always enough; inconclusive = no clear call, values can overlap the other calls; tested in BHK-21 cells;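 also: 0% = median of neutral control wells and 100% = median of positive control wells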
F508del corr = CFTR F508del correction in bronchial cells | CFBE cells, YFP halide quenching; stimulated with forskolin plus potentiator P3; % fluorescence drop versus neutral controls | activity (quench increase), % at 7.58 µM | hit rate 0.36% among 350,000 | AID 720511;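 active = mean added fluorescence quench of at least 8% versus neutral control, with both replicates also reaching 8%; inconclusive = only one of the mean or replicate conditions met; inactive = mean below 8% and not both replicates reaching 8%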;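 also: cells transiently co-express mutant CFTR-F508del with the halide-sensitive YFP; corrector assay measuring rescue of mutant channel to the surface after 24 h compound exposure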
Cneo AK release = causes C. neoformans cell lysis. hit rate 0.2% among 360,000. lysis activity, % at 15 µM. AID 651654. adenylate kinase release luminescence, 4 h; normalised: neutral wells 0, clomiphene wells 100;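 active = mean lysis activity across replicates of at least 80%, whatever share of replicates individually reach that level; inactive = mean lysis activity below 80%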
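Material – log-phase Cryptococcus neoformans yeast cells · Input – 5 × 10^6 yeast cells/mL · Medium – fresh YPD growth medium · Doses – single compound concentration per well · Timing – static 4 h at 37 °C with compound, 1 h detection · Detection – adenylate kinase release luminescence · Read-out – signal increase indicating cell lysis · Control set – Clomiphene as positive lysis control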
Numbers without * were called inactive; ? = inconclusive; nt = not tested or not shown; ! = repeats disagree. Only some compounds are listed: those with a hit (about 2.3% of all), similar ones and a draw of the others.

SMILES | Statin myotox sup | ERp5 inh | PDI inh | DENV2 CPE | F508del corr | Cneo AK release
COc1ccc(CN(C)C[C@H]2OCCCC[C@@H](C)Oc3ccc(NS(=O)(=O)c4c(C)noc4C)cc3C(=O)N([C@@H](C)CO)C[C@H]2C)cc1 | nt | 1 | nt | -1 | 1 | 1
O=C(C1CCCC1)N1C[C@H]2[C@@H](c3ccccc31)[C@@H](CO)N2C(=O)c1ccccc1 | -10 | -8 | nt | 51* | 0 | -2
COCC(=O)N(C[C@H]1N[C@H](CO)[C@@H]1c1ccc(C2=CCCC2)cc1)C(C)C | -15 | nt | nt | 3 | 1 | 0
O=C1c2ccccc2[C@@H]2C[C@@H](O)[C@H](Nc3cccc4ccccc34)CCN12 | 6 | 2 | -1 | 26* | -2 | 1
COCC(=O)N1CCCCN2[C@H](CO)[C@@H](c3ccc(C#Cc4ccccc4)cc3)[C@@H]2C1 | 5 | -4 | nt | 14 | 6 | -1
COCCCNCCCCOc1c(Cl)cc(C)cc1Br | -6 | 0 | 3 | nt | nt | 1
CCc1ccc2c(c1)NC(=O)C2(C)Cc1cccc(F)c1 (stereo not given) | 4 | 0 | -4 | 1 | -2 | -1
Cc1cc(/C=N/n2c(COc3ccccc3C)nc3ccccc3c2=O)c(O)c([N+](=O)[O-])c1 | nt | 3 | 4 | -2 | 8.2* | nt
O=C(CC1CC1)N1CC(=O)N2[C@H](CO)[C@H](c3ccc(C#Cc4ccccc4)cc3)[C@H]2C1 | nt | -10 | nt | -4 | 3 | nt
CCCC(=O)Nc1ccc2c(c1)OC[C@H](C)N(C(=O)c1ccncc1)C[C@H](C)[C@@H](OC)CN(C)C2=O | nt | 2 | nt | 0 | -3 | nt
Cc1ccccc1NS(=O)(=O)c1ccc(S(=O)(=O)N2CCCC2)cc1 | 13 | 4 | -6 | 22* | 3 | -1
Cc1noc(C)c1NC(=O)Nc1ccc2c(c1)C(=O)N([C@H](C)CO)C[C@H](C)[C@@H](CN(C)Cc1ccccc1)OCCCC[C@@H](C)O2 | nt | 6 | nt | 1 | 1 | 28
O=C(CSCCO)N1CCc2ccccc21 | 116* | nt | 6 | nt | nt | 24
CC1CC(C)CN(C(=O)COC(=O)c2nccnc2N)C1 (stereo not given) | 1 | 5 | -7 | 45* | -2 | 3
CCNC(=O)C[C@@H]1CC[C@@H]2[C@@H](COc3ccc(NC(=O)Nc4c(C)noc4C)cc3C(=O)N2C)O1 | -8 | 2 | nt | -9 | -1 | 0
C[C@H]1CN([C@@H](C)CO)C(=O)Cc2cc(NC(=O)CCCCCC(=O)Nc3ccccc3N)ccc2O[C@H]1CN(C)Cc1ccc(Oc2ccccc2)cc1 | 104* | 2 | nt | ? | 1 | -1
C[C@@H]1CN([C@H](C)CO)C(=O)c2c(c3ccccc3n2C)-c2ccccc2CO[C@H]1CN(C)S(=O)(=O)c1ccc(Cl)cc1 | 29 | -6 | nt | -9 | -1 | 107*
COc1ccc(C(=O)c2ccc3oc(-c4ccc(OC)cc4)c(C#CCCO)c3c2)cc1 | -66 | 4 | -13 | 79* | 5 | 0
CCC(=O)N1[C@H](CO)[C@H](c2ccccc2)C12CN(C(=O)Nc1ccccc1F)C2 | nt | 0 | nt | 27* | -3 | nt
COc1ccccc1NC(=O)c1c(N=Cc2c(O)ccc3ccccc23)cnn1C | nt | 7 | -15 | ? | 7 | nt
C[C@@H]1CN([C@@H](C)CO)C(=O)Cc2cc(NC(=O)CCCCCC(=O)Nc3ccccc3N)ccc2O[C@H]1CN(C)Cc1ccc(C(F)(F)F)cc1 | ? | 4 | nt | 50* | 1 | 5
C=C1C[C@H](O[C@@H]2O[C@H](CO)[C@@H](O)[C@H](O)[C@H]2O)[C@@H]2[C@H](OC(=O)[C@H]2C)[C@H]2[C@H](C)[C@H](O)C[C@@H]12 | -2 | 1 | 1 | 55* | -1 | 8
CC(=O)Nc1nnc(SCc2cccc(F)c2)s1 | 87* | 5 | 14 | -9 | 1 | 0
Cc1noc(C)c1S(=O)(=O)Nc1ccc2c(c1)C(=O)N([C@H](C)CO)C[C@H](C)[C@@H](CN(C)C(=O)NC(C)C)OCCCC[C@H](C)O2 | nt | 0 | nt | 24* | -1 | -7
CC(C)NC(=O)N1[C@H](C#N)[C@@H](c2ccc(C#CC3CC3)cc2)[C@@H]1CO | -2 | ? | nt | -16 | 3 | -10
SMILES | Statin myotox sup | ERp5 inh | PDI inh | DENV2 CPE | F508del corr | Cneo AK release
CCCNC(=O)C[C@H]1C[C@H]2c3cc(NC(=O)C4CCC4)ccc3O[C@H]2[C@@H](CO)O1 | 0 | -4 | nt | ? | -1 | -2
CC(=O)N1[C@@H](CO)[C@H](c2ccccc2)[C@@H]1CN(CC(C)C)C(=O)c1ccccn1 | -8 | 2 | nt | 27* | 0 | 9
CC(C)c1c(O)ccc2c1CC[C@H]1C(C)(C)CCC[C@]21C | 23 | -3 | 7 | 0 | 9.0* | 0
CCNC(=O)c1cc2c(c(-c3cccc(-c4ccccc4F)c3)n1)[C@@H](CCO)N(C(=O)CC1CC1)C2 | nt | 2 | nt | 2 | 2 | nt
COc1cccc(NC(=O)N[C@H]2C=C[C@H](CC(=O)NCc3ccccn3)O[C@H]2CO)c1 | nt | 4 | nt | 29* | 0 | nt
COc1c(O[C@@H]2O[C@H](CO)[C@@H](O)[C@H](O)[C@H]2O)cc2c(c1OC)-c1ccc(SC)c(=O)cc1C(NC(C)=O)CC2 (stereo not given in full) | 6 | -1 | 3 | 2 | 14* | 0
O=C(CSc1ncnc2c1oc1ccccc12)Nc1cccc(C(F)(F)F)c1 | nt | -7 | 3 | 37* | -1 | 1
COc1cccc(/C=N/NC(=O)c2cc3c(OC)c(OC)ccc3[nH]2)c1OC | nt | -4 | 7 | 3 | 6 | nt
CCOC(=O)C1=C(C)N=C2SCCC(=O)N2C1c1sccc1C (stereo not given) | -4 | nt | 3 | nt | nt | 4
C[C@H](CO)N1C[C@H](C)[C@@H](CN(C)CC2CC2)OCCCC[C@H](C)Oc2ccc(NC(=O)Nc3ccc(F)cc3)cc2C1=O | 25 | 1 | nt | 1 | 2 | 3
CC=Cc1ccc2n(c1=O)C[C@@H]1[C@@H](CO)[C@H](C(=O)NCC3CC3)N(Cc3ccccn3)[C@H]21 (mixture of isomers) | 39 | -2 | nt | ? | 0 | 1
CCCCN1CC(=O)N2[C@H](c3ccc(OC)cc3)[C@@H]3C(=O)N(CC)C(=O)[C@@H]3[C@]2(Cc2ccccc2)C1=O | -10 | 7 | -2 | -10 | -1 | 0
CO[C@@H]1CN(C)C(=O)c2cc(NC(=O)Nc3ccccc3)ccc2OC[C@@H](C)N(C(=O)Nc2c(C)noc2C)C[C@@H]1C | -11 | 4 | nt | 2 | 0 | -10
CS(=O)(=O)N1CCc2cc(C(=O)N3CCCCC3)ccc21 | 4 | nt | -4 | nt | nt | -1
CO[C@H]1CN(C)C(=O)c2cc(NS(=O)(=O)c3ccc(-c4ccccc4)cc3)ccc2OC[C@H](C)NC[C@@H]1C | 0 | -1 | nt | 23* | -3 | -2
OC[C@H]1O[C@@H]2O[C@H]3[C@H](O)[C@@H](O)[C@@H](O[C@H]4[C@H](O)[C@@H](O)[C@@H](O[C@H]5[C@H](O)[C@@H](O)[C@@H](O[C@H]6[C@H](O)[C@@H](O)[C@@H](O[C@H]7[C@H](O)[C@@H](O)[C@@H](O[C@H]1[C@H](O)[C@H]2O)O[C@@H]7CO)O[C@@H]6CO)O[C@@H]5CO)O[C@@H]4CO)O[C@@H]3CO | nt | 3 | nt | 6 | -5 | nt
